From ChEMBL document CHEMBL3244308, “Potential antitumor agents. 22. Latentiated congeners of the 4'-(9-acridinylamino)methanesulfonanilides” (J Med Chem, 1977)

Experiments:
[1] = Lipophilic-hydrophilic balance, Rm of the compound by reversed-phase partition chromatography; type: physicochemical
Mus musculus = assay: Toxicity in ip dosed mouse assessed as optimum dose that providing maximum increase in life span administered qd for 1 to 5 days; type: organism-based; conditions: in vivo
Procedure, shortened: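 Mice were C3H/DBA2 F1 hybrids weighing 18.5-22.5 g. L1210 cells (10^5) were implanted ip or sc above the right axilla. Daily ip treatment began 24 h later and continued for 5 days (dq 1-5), given in water or as a homogenized suspension in aqueous methylcellulose. The optimum dose (mg/kg/day) is the one giving maximum life-span increase (T/C% - 100). Groups were six mice; 50-day survivors were counted.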

L1210 [2] = assay: Antitumor activity against mouse L1210 cells intraperitoneally xenografted in ip dosed C3H/DBA2 F1 hybrid mouse assessed as increase in host lifespan administered daily for 5 days starting 24 hrs post-tumor implantation; type: functional
Procedure, shortened: (§1)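 10⁵ L1210 cells implanted ip into 18.5-22.5-g C3H/DBA2 F1 mice. Daily ip treatment for 5 days from 24 h after implant, as water-soluble salts (methanesulfonate or hydrochloride) or as homogenized suspensions in aqueous methylcellulose. Groups of six mice. Read-out is increase in life span (T/C% − 100) at the optimum dose (maximal life-span increase, mg/kg/day); 50-day survivors counted.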

L1210 [3] = assay: Antitumor activity against mouse L1210 cells subcutaneously xenografted in ip dosed C3H/DBA2 F1 hybrid mouse assessed as increase in host lifespan administered daily for 5 days starting 24 hrs post-tumor implantation; type: functional
Procedure, shortened: as §1, with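 “implanted sc above the right axilla” for “implanted ip”, “ip dosing” for “ip treatment”, “salts” for “salts (methanesulfonate or hydrochloride)”, “mice. Increase” for “mice. Read-out is increase”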

| Compound | Rm [1] | Activity (Mus musculus) [mg/kg] | ILS (L1210 [2]) [%] | ILS (L1210 [3]) [%] |
| --- | --- | --- | --- | --- |
| CCCCC(=O)N(c1ccc(Nc2c3ccccc3nc3cc(N)ccc23)cc1)S(C)(=O)=O.Cl | 0.31 | 1 | 61 | – |
| CCCN(C)/N=N/c1ccc2c(Nc3ccc(NS(C)(=O)=O)cc3OC)c3ccccc3nc2c1.CS(=O)(=O)O | 0.65 | 15 | 100 | 59 |
| Cc1cccc2c(Nc3ccc(NS(C)(=O)=O)cc3)c3ccc([N+](=O)[O-])cc3nc12 | -0.01 | 100 | 113 | 98 |
| CCN(CC)/N=N/c1ccc2c(Nc3ccc(NS(C)(=O)=O)cc3)c3ccccc3nc2c1.CS(=O)(=O)O | – | 25 | 96 | 28 |
| COc1cc(NS(C)(=O)=O)ccc1Nc1c2ccccc2nc2cc(/N=N/N(C)C)ccc12.Cl | 0.38 | 10 | 141 | 34 |
| Br.CCC(=O)N(c1ccc(Nc2c3ccccc3nc3cc(N)ccc23)cc1)S(C)(=O)=O | -0.04 | 2 | 49 | – |
| CCCCCC(=O)N(c1ccc(Nc2c3ccccc3nc3ccccc23)cc1)S(C)(=O)=O.Cl | 0.45 | 150 | 41 | – |
| CCC(=O)N(c1ccc(Nc2c3ccc([N+](=O)[O-])cc3nc3c(C)cccc23)cc1)S(C)(=O)=O | 0.2 | 50 | 81 | 27 |
| CCC(=O)N(c1ccc(Nc2c3ccccc3nc3c(C)cccc23)c(OC)c1)S(C)(=O)=O | 0.37 | 25 | 31 | – |
| CC(=O)Nc1ccc2c(Nc3ccc(NS(C)(=O)=O)cc3)c3ccccc3nc2c1 | -0.12 | 13 | 114 | 33 |
| CCCCCCCC(=O)N(c1ccc(Nc2c3ccccc3nc3ccccc23)cc1)S(C)(=O)=O.Cl | 0.68 | 400 | 41 | – |
| CCCCCCCC(=O)N(c1ccc(Nc2c3ccccc3nc3cc(N)ccc23)cc1)S(C)(=O)=O.Cl | 0.57 | 2.5 | 119 | – |
| CCCN(C)/N=N/c1ccc2c(Nc3ccc(NS(C)(=O)=O)cc3)c3ccccc3nc2c1.CS(=O)(=O)O | 0.47 | 15 | 98 | 27 |
| CCCCC(=O)N(c1ccc(Nc2c3ccccc3nc3c(C)cccc23)c(OC)c1)S(C)(=O)=O | 0.66 | 250 | 50 | – |
| CCCC(=O)N(c1ccc(Nc2c3ccccc3nc3c(C)cccc23)c(OC)c1)S(C)(=O)=O | 0.53 | 75 | 52 | – |
| CCCCCC(=O)N(c1ccc(Nc2c3ccccc3nc3cc(NC(C)=O)ccc23)cc1)S(C)(=O)=O.Cl | 0.51 | 42 | 81 | 43 |
| CCCCCC(=O)N(c1ccc(Nc2c3ccccc3nc3cc([N+](=O)[O-])ccc23)cc1)S(C)(=O)=O | 0.41 | 5 | 57 | 39 |
| CN(C)/N=N/c1ccc2c(Nc3ccc(NS(C)(=O)=O)cc3)c3ccccc3nc2c1.Cl | 0.22 | 8 | 110 | 38 |
| CCCCCCCCCCCCCCCCCC(=O)N(c1ccc(Nc2c3ccccc3nc3cc(NC(C)=O)ccc23)cc1)S(C)(=O)=O | 0.87 | 450 | 68 | 39 |
| CCC(=O)N(c1ccc(Nc2c3ccccc3nc3cc([N+](=O)[O-])ccc23)cc1)S(C)(=O)=O | 0.13 | 50 | 162 | 57 |
| CCCCCCCC(=O)N(c1ccc(Nc2c3ccccc3nc3cc([N+](=O)[O-])ccc23)cc1)S(C)(=O)=O | 0.61 | 10 | 62 | 47 |
| CC(=O)N(c1ccc(Nc2c3ccccc3nc3cc(N)ccc23)cc1)S(C)(=O)=O.Cl | -0.22 | 2 | 74 | – |
| CCOC(=O)CCC(=O)N(c1ccc(Nc2c3ccccc3nc3c(C)cccc23)c(OC)c1)S(C)(=O)=O.CS(=O)(=O)O | – | 13.3 | 40 | – |
| CCC(=O)N(c1ccc(Nc2c3ccccc3nc3cc(NC(C)=O)ccc23)cc1)S(C)(=O)=O.Cl | 0 | 40 | 135 | 88 |

| Compound | Rm [1] | Activity (Mus musculus) [mg/kg] | ILS (L1210 [2]) [%] | ILS (L1210 [3]) [%] |
| --- | --- | --- | --- | --- |
| CCCCC(=O)N(c1ccc(Nc2c3ccccc3nc3ccccc23)cc1)S(C)(=O)=O.Cl | 0.34 | 400 | 68 | 28 |
| COc1cc(N(C(C)=O)S(C)(=O)=O)ccc1Nc1c2ccccc2nc2ccccc12.Cl | 0.05 | 6 | 70 | 33 |
| Br.CCCCCCCCCCCC(=O)N(c1ccc(Nc2c3ccccc3nc3cc(NC(C)=O)ccc23)cc1)S(C)(=O)=O | 0.81 | 30 | 72 | 41 |
| CCCC(=O)N(c1ccc(Nc2c3ccccc3nc3cc(N)ccc23)cc1)S(C)(=O)=O.Cl | 0.13 | 1 | 53 | – |
| CC(=O)N(c1ccc(Nc2c3ccc([N+](=O)[O-])cc3nc3c(C)cccc23)cc1)S(C)(=O)=O | -0.03 | 200 | 217 | 188 |
| CCCCCCC(=O)N(c1ccc(Nc2c3ccccc3nc3cc([N+](=O)[O-])ccc23)cc1)S(C)(=O)=O | 0.5 | 9 | 48 | 41 |
| CS(=O)(=O)Nc1ccc(Nc2c3ccccc3nc3cc([N+](=O)[O-])ccc23)cc1 | -0.07 | 25 | 123 | 43 |
| Br.CCCCCCC(=O)N(c1ccc(Nc2c3ccccc3nc3ccccc23)cc1)S(C)(=O)=O | 0.54 | 150 | 61 | 27 |
| CCCCC(=O)N(c1ccc(Nc2c3ccccc3nc3cc(NC(C)=O)ccc23)cc1)S(C)(=O)=O.Cl | 0.36 | 80 | 89 | 63 |
| CCCCCC(=O)N(c1ccc(Nc2c3ccccc3nc3cc(N)ccc23)cc1)S(C)(=O)=O.Cl | 0.43 | 2 | 46 | – |
| CCOC(=O)CCC(=O)N(c1ccc(Nc2c3ccccc3nc3c(C)cccc23)c(OC)c1)S(C)(=O)=O | 0.62 | 18 | 43 | – |
| Br.CCCCCCCCC(=O)N(c1ccc(Nc2c3ccccc3nc3cc(NC(C)=O)ccc23)cc1)S(C)(=O)=O | 0.72 | 45 | 143 | 83 |
| CCCCCCC(=O)N(c1ccc(Nc2c3ccccc3nc3cc(N)ccc23)cc1)S(C)(=O)=O.Cl | 0.51 | 2 | 31 | – |
| CCCCCCCCC(=O)N(c1ccc(Nc2c3ccccc3nc3cc(N)ccc23)cc1)S(C)(=O)=O.Cl | 0.59 | 2.5 | 64 | – |
| CS(=O)(=O)Nc1ccc(Nc2c3ccccc3nc3cc(N)ccc23)cc1 | -0.17 | 2.5 | 81 | – |
| CCCCCCCCC(=O)N(c1ccc(Nc2c3ccccc3nc3ccccc23)cc1)S(C)(=O)=O.Cl | 0.74 | 400 | 31 | – |
| CC(C)(C)C(=O)N(c1ccc(Nc2c3ccccc3nc3ccccc23)cc1)S(C)(=O)=O.Cl | 0.31 | 250 | 47 | – |
| CCCC(=O)N(c1ccc(Nc2c3ccccc3nc3ccccc23)cc1)S(C)(=O)=O.Cl | 0.28 | 400 | 31 | – |
| CCCCCC(=O)N(c1ccc(Nc2c3ccccc3nc3c(C)cccc23)c(OC)c1)S(C)(=O)=O | 0.79 | 66 | 39 | – |
| CCN(CC)/N=N/c1ccc2c(Nc3ccc(NS(C)(=O)=O)cc3)c3ccccc3nc2c1 | 0.49 | – | – | – |
| CCCOC(=O)CCC(=O)N(c1ccc(Nc2c3ccccc3nc3c(C)cccc23)c(OC)c1)S(C)(=O)=O | 0.75 | 75 | – | – |
| COc1cc(N(C(C)=O)S(C)(=O)=O)ccc1Nc1c2ccccc2nc2c(C)cccc12 | 0.24 | 7.5 | 38 | – |
| CCCC(=O)N(c1ccc(Nc2c3ccccc3nc3cc([N+](=O)[O-])ccc23)cc1)S(C)(=O)=O | 0.27 | 50 | 52 | – |
